Laboratory results as given in ChEMBL document CHEMBL4152363, “Andrographolide derivative as STAT3 inhibitor that protects acute liver damage in mice” (Bioorg Med Chem, 2018).
The source made the active and inactive calls. The calls are words filed in the database; no cut-off is given here.

What was measured:
Mus musculus [1] = assay: Reduction in serum ALT level in CCL4-induced acute liver damage in Balb/c mouse at 30 mg/kg, po qd for 7 days measured after 16 hrs post CCL4 challenge […]; assay type: functional, organism-based
Mus musculus [2] = assay: Hepatoprotective activity against CCL4-induced acute liver damage in Balb/c mouse assessed as increase in number of Ki67 positive cells at 30 mg/kg, po qd for 7 days measured after 16 hrs post CCL4 challenge by hematoxylin staining based immunohistochemistry method; assay type: functional, organism-based
How it was run: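 Liver sections from mice dosed orally 30 mg/kg daily 7 days then sc CCl4, killed 16 h after; H2O2 block, goat serum/BSA/gelatin blocking 1 h RT, primary antibody (α-SMA, Ki67, PCNA or STAT3) 4 °C overnight, HRP secondary, DAB, hematoxylin counterstain; >30 fields at 400× quantified; n=5.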

Mus musculus [3] = assay: Reduction in MMP9 mRNA expression level in CCL4-induced acute liver damage in Balb/c mouse at 30 mg/kg, po qd for 7 days measured after 16 hrs post CCL4 challenge by qRT-PCR method; assay type: functional, organism-based
How it was run: (§1)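 Mice given 30 mg/kg orally once daily 7 days before sc CCl4 (40% in olive oil, 10 ml/kg); livers harvested 16 h later, PBS-washed, stored at −70 °C for RNA extraction and transcript quantification; n=5, two independent experiments.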

Mus musculus [4] = assay: Hepatoprotective activity against CCL4-induced acute liver damage in Balb/c mouse assessed as decrease in hepatic damage at 30 mg/kg, po qd for 7 days measured after 16 hrs post CCL4 challenge by hematoxylin-eosin staining based light microscopy; assay type: functional, organism-based
How it was run: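 Male BalB/C mice given oral 30 mg/kg daily for 7 days, then sc CCl4 (40% in olive oil, 10 ml/kg); sacrificed 16 h later; livers fixed in 10% formaldehyde, paraffin sections stained with H&E or Masson's trichrome, light microscopy, ≥3 sections per liver; n=5, two experiments.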

Mus musculus [5] = assay: Reduction in SMAD4 mRNA expression level in liver of CCL4-induced acute liver damage in Balb/c mouse at 30 mg/kg, po qd for 7 days measured after 16 hrs post CCL4 challenge by qRT-PCR method; assay type: functional, organism-based; how it was run: as §1
Mus musculus [6] = assay: Antiinflammatory activity in CCL4-induced acute liver damage Balb/c mouse model assessed as decrease in serum MCP-1 levels at 30 mg/kg, po qd for 7 days measured after 16 hrs post CCL4 challenge; assay type: functional, organism-based
How it was run: (§2)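 BalB/C males dosed orally 30 mg/kg daily for 7 days, then sc CCl4 (40% in olive oil, 10 ml/kg); serum collected 16 h post-CCl4 after CO2 anaesthesia, stored at −70 °C until IL-6, MCP-1 or TGF-β analysis; n=5.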

Mus musculus [7] = assay: Antiinflammatory activity in CCL4-induced acute liver damage Balb/c mouse model assessed as decrease in serum TGF-beta levels at 30 mg/kg, po qd for 7 days measured after 16 hrs post CCL4 challenge; assay type: functional, organism-based; how it was run: as §2
Mus musculus [8] = assay: Reduction in Col3a1 mRNA expression level in CCL4-induced acute liver damage in Balb/c mouse at 30 mg/kg, po qd for 7 days measured after 16 hrs post CCL4 challenge by qRT-PCR method; assay type: functional, organism-based; how it was run: as §1
HeLa = assay: Cytotoxicity against human HeLa cells; assay type: cell-based
How it was run: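 AD-293 or HeLa cells grown in high-glucose DMEM with 10% FBS and 1% penicillin-streptomycin; compound exposure 24 h; cytotoxicity reported as CC10.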

Mus musculus [9] = assay: Toxicity in Balb/c mouse assessed as change in body weight at 30 mg/kg, po qd for 7 days; assay type: organism-based; conditions: in vivo, 168 h
How it was run: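 Male BalB/C mice (20–25 g, 6–8 weeks, 1-week acclimation) dosed orally 30 mg/kg once daily 7 days, then subcutaneous CCl4 (40% in olive oil, 10 ml/kg); body weight tracked during treatment; S.E.M.; two independent experiments, n=5.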

[10] = molecular target: T1, Signal transducer and activator of transcription 3 (Homo sapiens, UniProt P40763); assay: Inhibition of IFNgamma-stimulated STAT3 activation in human HeLa cells incubated with IFNgamma for 16 hrs followed by compound addition measured after 24 hrs by luciferase reporter gene assay; assay type: cell-based
T1 sequence (P40763 whole entry): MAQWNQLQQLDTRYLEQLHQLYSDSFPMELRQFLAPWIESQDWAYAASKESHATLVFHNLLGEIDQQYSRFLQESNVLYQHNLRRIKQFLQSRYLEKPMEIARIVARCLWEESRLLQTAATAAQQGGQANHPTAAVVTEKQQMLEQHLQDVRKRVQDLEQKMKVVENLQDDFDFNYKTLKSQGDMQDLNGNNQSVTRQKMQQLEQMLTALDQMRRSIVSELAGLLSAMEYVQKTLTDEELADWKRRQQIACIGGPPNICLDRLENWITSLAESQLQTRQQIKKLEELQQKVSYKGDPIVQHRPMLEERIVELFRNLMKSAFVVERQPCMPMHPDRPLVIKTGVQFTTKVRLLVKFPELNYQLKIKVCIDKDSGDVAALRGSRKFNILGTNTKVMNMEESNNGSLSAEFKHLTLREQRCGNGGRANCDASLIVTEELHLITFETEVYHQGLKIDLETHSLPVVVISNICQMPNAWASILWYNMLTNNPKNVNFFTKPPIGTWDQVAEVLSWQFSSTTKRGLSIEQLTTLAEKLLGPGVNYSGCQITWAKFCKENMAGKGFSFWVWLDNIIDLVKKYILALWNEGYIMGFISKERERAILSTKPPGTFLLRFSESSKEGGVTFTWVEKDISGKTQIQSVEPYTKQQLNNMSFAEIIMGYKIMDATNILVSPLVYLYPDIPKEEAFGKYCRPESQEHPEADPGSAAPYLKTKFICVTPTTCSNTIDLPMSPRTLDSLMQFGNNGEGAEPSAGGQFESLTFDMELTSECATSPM
How it was run: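 AD-293 or HeLa cells in DMEM/10% FBS stimulated with 20 pg/mL IFN-γ; compound treatment 24 h; luciferase activity measured in cell extracts; EC50 derived.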

[11] = molecular target: T1, Signal transducer and activator of transcription 3; assay: Inhibition of STAT3 in human AD293 cells assessed as decrease in TGFbeta-stimulated SMAD2/3 activation up to 10 uM incubated for 16 hrs by luciferase reporter gene assay relative to control; assay type: cell-based
How it was run: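 AD-293 cells carrying SMAD2/3 promoter in pGL4.20 luciferase vector, stimulated with TGF-β 100 ng/ml for 16 h with compound up to 10 µM; luciferase activity measured in cell extracts.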

Mus musculus [12] = assay: Reduction in MMP13 mRNA expression level in CCL4-induced acute liver damage in Balb/c mouse at 30 mg/kg, po qd for 7 days measured after 16 hrs post CCL4 challenge by qRT-PCR method; assay type: functional, organism-based; how it was run: as §1
[13] = molecular target: T1, Signal transducer and activator of transcription 3; assay: Inhibition of IFNgamma-stimulated GFP/FLAG-tagged STAT3 dimerization in human AD293 cells at 10 uM incubated for 6 hrs by Western blot analysis; assay type: cell-based
How it was run: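 AD-293 cells co-transfected 48 h with GFP- and FLAG-tagged STAT3 plasmids, then IFN-γ with or without compound for 6 h; 100 μg lysate (RIPA) immunoprecipitated with anti-FLAG and protein G beads; blots probed for GFP and FLAG, chemiluminescent detection.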

[14] = molecular target: T1, Signal transducer and activator of transcription 3; assay: Inhibition of […] activation in human HeLa cells incubated […] for 16 hrs followed by compound addition measured after 4 hrs by luciferase reporter gene assay; assay type: cell-based
How it was run: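 NF-κB pathway in AD-293 or HeLa cells stimulated with 50 ng/mL TNF-α; compound treatment 4 h; luciferase activity read from cell extracts; EC50 derived.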

[15] = molecular target: T1, Signal transducer and activator of transcription 3; assay: Inhibition of […] activation in human AD293 cells incubated […] for 16 hrs followed by compound addition measured after 4 hrs by luciferase reporter gene assay; assay type: cell-based
[16] = molecular target: T1, Signal transducer and activator of transcription 3; assay: Inhibition of IFNgamma-stimulated STAT3 phosphorylation at Tyr705 residues in human AD293 cell lysates incubated with IFNgamma followed by compound addition at 10 uM by Western blot analysis
How it was run: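 AD-293 cells treated with 1 μg/mL IFN-γ alone or with compounds at 10 μM; phospho- and total STAT1 and STAT3 assessed by western blot; representative of at least three independent experiments.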

Mus musculus [17] = assay: Reduction in SMAD3 mRNA expression level in liver of CCL4-induced acute liver damage in Balb/c mouse at 30 mg/kg, po qd for 7 days measured after 16 hrs post CCL4 challenge by qRT-PCR method; assay type: functional, organism-based; how it was run: as §1

EC50 [10]: 5.9 µM | inhibition [11]: < 50% | inhibition [13]: Active | EC50 [14]: > 10 µM | EC50 [15]: > 10 µM | inhibition [16]: > 50%
SMILES: CC(C)(C)[Si](C)(C)O[C@@H]1COC(=O)/C1=C/C[C@@H]1[C@]2(CC[C@H]3[C@@]1(C)CCC(=O)[C@@]3(C)CO)CO2
Activity (Mus musculus [1]): inactive | Activity (Mus musculus [2]): Active | Activity (Mus musculus [3]): inactive | Activity (Mus musculus [4]): Active | Activity (Mus musculus [5]): inactive | Activity (Mus musculus [6]): Active | Activity (Mus musculus [7]): Active | Activity (Mus musculus [8]): inactive | CC10 (HeLa): > 10 µM | Activity (Mus musculus [9]): Non-Toxic | Activity (Mus musculus [12]): Active | Activity (Mus musculus [17]): inactive
